ChEMBL document CHEMBL4765234 (J Med Chem, 2016)
The source made the active and inactive calls. The rule behind the calls is not given here.

Key:
[1] = target: Free fatty acid receptor 1 (Mus musculus) (UniProt Q76JU9); experiment: Agonist activity at Prolink-tagged mouse GPR40 fused with EA-tagged beta-arrestin expressed in human U2OS cells assessed as induction of beta-arrestin recruitment measured after 90 mins by beta-galactosidase based PathHunter assay relative to control; type: cell-based; conditions: filed as agonist
Sequence of Free fatty acid receptor 1 (Mus musculus) (Q76JU9 whole entry, the tested form may be a part): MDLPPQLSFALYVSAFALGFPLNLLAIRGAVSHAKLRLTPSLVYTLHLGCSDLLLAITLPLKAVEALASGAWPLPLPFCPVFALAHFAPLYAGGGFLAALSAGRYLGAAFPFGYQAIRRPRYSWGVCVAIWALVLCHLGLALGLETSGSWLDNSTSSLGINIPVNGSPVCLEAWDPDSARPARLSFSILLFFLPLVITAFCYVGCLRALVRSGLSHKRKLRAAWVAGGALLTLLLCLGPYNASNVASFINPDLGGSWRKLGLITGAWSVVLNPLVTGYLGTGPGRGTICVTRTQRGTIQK
Outline: (§1)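 PathHunter β-gal complementation. Cells were incubated overnight at 5000/well in medium with 1% heat-inactivated FBS. Compound was added as a 20-point 2-fold series from a top final of 100 μM (1% DMSO) for 90 min at 37 °C, followed by detection reagents and chemiluminescence read after 1 h at rt.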

[2] = target: T1, Free fatty acid receptor 1 (Homo sapiens, UniProt O14842); experiment: Agonist activity at human recombinant full length GPR40 overexpressed in human HEK293 cells assessed as increase in intracellular calcium level measured over 3 mins by calcium 4 dye based FLIPR assay relative to 100 uM linoleic acid; type: functional, cell-based; conditions: filed as agonist
T1 sequence (O14842 whole entry): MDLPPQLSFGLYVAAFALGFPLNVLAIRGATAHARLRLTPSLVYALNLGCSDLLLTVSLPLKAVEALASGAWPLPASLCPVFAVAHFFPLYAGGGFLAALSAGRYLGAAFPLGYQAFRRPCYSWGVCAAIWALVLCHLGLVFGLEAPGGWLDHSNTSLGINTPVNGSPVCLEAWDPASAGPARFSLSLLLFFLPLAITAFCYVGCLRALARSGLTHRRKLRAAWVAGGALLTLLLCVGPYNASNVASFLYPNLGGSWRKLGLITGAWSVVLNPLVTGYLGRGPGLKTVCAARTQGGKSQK
Outline: (§2)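 HEK293 cells overexpressing hGPR40 (25K/well) were cultured overnight in DMEM/F12 with 0.2% FBS and geneticin. Compound was tested at 40 μM–0.1 nM final (20-point, 1% DMSO), and FLIPR fluorescence was read over 3 min.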

[3] = target: Free fatty acid receptor 1 (Mus musculus, UniProt Q76JU9); experiment: Agonist activity at Prolink-tagged mouse GPR40 fused with EA-tagged beta-arrestin expressed in human U2OS cells assessed as induction of beta-arrestin recruitment measured after 90 mins by beta-galactosidase based PathHunter assay; type: cell-based; outline: as §1
Sequence of Free fatty acid receptor 1 (Mus musculus, UniProt Q76JU9) (Q76JU9 whole entry, the tested form may be a part): as the sequence (Q76JU9 whole entry, the tested form may be a part) above

[4] = target: T2, Peroxisome proliferator-activated receptor delta (Homo sapiens) (UniProt Q03181); experiment: Displacement of [3H]-[…] from PPARdelta (unknown origin) expressed in baculovirus infected Sf9 insect cells upto 30 uM measured after 10 hrs by microbeta scintillation counting analysis; conditions: dose microM <=30, time 10.0 hrs
T2 sequence (whole entry): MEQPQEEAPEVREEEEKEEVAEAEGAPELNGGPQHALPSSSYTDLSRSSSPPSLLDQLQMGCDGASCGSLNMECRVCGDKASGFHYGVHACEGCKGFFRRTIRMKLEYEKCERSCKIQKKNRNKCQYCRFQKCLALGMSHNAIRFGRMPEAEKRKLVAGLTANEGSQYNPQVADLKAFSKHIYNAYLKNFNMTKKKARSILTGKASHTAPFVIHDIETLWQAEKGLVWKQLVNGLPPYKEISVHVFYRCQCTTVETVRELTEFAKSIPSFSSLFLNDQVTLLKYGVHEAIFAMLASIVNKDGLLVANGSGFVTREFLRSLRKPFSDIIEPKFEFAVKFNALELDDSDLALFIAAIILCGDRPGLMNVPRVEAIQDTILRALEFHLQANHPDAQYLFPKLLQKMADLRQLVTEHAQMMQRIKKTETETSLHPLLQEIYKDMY
Outline: (§3)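 Scintillation proximity assay. Sf9 lysates with baculovirus-expressed PPARα (0.3 μg), PPARδ (0.5 μg) or PPARγ (1.25 μg), each with RXRα, were bound via biotinylated DR2 oligo (0.126 nM) to streptavidin yttrium silicate beads. Buffer was HEPES pH 7.8 with KCl, MgCl2, DTT, CHAPS, 14% glycerol and salmon sperm DNA. A 3H reference agonist ligand was used, with 11 compound concentrations, for 10 h. Nonspecific binding was defined with 10000 nM unlabeled reference. Ki was derived from IC50.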

[5] = target: T1, Free fatty acid receptor 1; experiment: Agonist activity at human recombinant full length GPR40 overexpressed in human HEK293 cells assessed as increase in inositol phosphate accumulation in presence of terbium cryptate-labeled anti IP1/d2-labelled IP1 measured after 120 mins by HTRF assay relative to AMG837; type: functional, cell-based; conditions: filed as agonist
Outline: (§4)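 HEK293 hGPR40 cells (20K/well) were cultured overnight, washed, and held in IP1 stimulation buffer. IP-1 was measured by competitive HTRF immunoassay with terbium cryptate anti-IP1 mAb and d2-labelled IP1.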

[6] = target: T3, Peroxisome proliferator-activated receptor alpha (Homo sapiens) (UniProt Q07869); experiment: Displacement of [3H]-[…] from PPARalpha (unknown origin) expressed in baculovirus infected Sf9 insect cells upto 30 uM measured after 10 hrs by microbeta scintillation counting analysis; conditions: dose microM <=30, time 10.0 hrs; outline: as §3
T3 sequence (whole entry): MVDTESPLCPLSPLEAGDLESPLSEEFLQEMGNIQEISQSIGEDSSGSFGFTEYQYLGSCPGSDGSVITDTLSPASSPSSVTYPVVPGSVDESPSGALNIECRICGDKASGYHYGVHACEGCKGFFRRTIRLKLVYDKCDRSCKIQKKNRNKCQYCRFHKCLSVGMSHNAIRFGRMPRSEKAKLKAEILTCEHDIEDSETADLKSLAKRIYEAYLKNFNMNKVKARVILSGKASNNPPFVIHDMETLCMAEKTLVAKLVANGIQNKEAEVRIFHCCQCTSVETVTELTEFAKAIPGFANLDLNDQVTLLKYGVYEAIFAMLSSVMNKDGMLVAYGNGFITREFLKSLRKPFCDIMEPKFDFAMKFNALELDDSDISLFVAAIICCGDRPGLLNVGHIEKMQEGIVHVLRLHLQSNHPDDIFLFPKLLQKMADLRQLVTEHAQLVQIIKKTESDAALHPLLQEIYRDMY

[7] = target: T1, Free fatty acid receptor 1; experiment: Agonist activity at human recombinant full length GPR40 overexpressed in human HEK293 cells assessed as increase in intracellular calcium level measured over 3 mins by calcium 4 dye based FLIPR assay; type: functional, cell-based; outline: as §2
[8] = target: T1, Free fatty acid receptor 1; experiment: Displacement of [3H]-TAK-875 from human recombinant full-length GPR40 expressed in human HEK293 cell membrane incubated for 2 hrs by solid scintillation counting method; type: cell membranes
[9] = target: Voltage-gated inwardly rectifying potassium channel KCNH2 (Homo sapiens, UniProt Q12809); experiment: Inhibition of human ERG
Sequence of Voltage-gated inwardly rectifying potassium channel KCNH2 (Q12809 whole entry): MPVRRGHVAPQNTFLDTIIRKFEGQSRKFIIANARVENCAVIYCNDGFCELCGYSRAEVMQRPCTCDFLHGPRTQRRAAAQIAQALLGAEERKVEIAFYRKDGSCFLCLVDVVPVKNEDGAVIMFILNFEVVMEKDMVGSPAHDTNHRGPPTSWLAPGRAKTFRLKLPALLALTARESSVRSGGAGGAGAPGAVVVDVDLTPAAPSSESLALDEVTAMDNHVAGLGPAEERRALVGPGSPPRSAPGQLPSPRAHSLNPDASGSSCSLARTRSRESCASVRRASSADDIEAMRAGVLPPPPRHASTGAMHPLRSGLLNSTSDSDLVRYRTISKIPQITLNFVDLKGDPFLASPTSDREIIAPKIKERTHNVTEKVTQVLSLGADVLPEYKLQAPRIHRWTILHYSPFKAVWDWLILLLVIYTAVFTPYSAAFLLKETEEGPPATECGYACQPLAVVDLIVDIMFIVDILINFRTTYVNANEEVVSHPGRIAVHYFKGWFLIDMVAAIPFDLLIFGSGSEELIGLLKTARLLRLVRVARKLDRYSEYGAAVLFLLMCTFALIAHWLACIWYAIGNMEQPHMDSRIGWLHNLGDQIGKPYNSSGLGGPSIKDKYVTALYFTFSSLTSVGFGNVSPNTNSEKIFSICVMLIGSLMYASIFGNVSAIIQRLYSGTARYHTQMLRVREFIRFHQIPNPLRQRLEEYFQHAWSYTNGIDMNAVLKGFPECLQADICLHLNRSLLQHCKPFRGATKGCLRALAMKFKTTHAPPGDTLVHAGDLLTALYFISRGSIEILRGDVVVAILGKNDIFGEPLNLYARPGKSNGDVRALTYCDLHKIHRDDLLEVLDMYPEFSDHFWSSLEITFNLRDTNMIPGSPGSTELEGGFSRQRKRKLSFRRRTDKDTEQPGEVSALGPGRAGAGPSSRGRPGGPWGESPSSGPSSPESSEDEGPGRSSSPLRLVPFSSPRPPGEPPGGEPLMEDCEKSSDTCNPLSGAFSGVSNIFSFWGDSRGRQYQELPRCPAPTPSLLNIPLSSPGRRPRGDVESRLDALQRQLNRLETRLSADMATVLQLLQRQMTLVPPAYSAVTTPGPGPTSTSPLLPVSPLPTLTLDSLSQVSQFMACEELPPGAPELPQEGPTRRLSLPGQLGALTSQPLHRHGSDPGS

[10] = Protein binding in plasma (unknown origin) by equilibrium dialysis method; type: ADME, cell-free; conditions: human, read-out: PPB
Outline: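 Plasma protein binding measured by equilibrium dialysis.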

[11] = target: Free fatty acid receptor 1 (Rattus norvegicus) (UniProt Q8K3T4); experiment: Agonist activity at Prolink-tagged rat GPR40 fused with EA-tagged beta-arrestin expressed in human U2OS cells assessed as induction of beta-arrestin recruitment measured after 90 mins by beta-galactosidase based PathHunter assay relative to control; type: cell-based; conditions: filed as agonist; outline: as §1
Sequence of Free fatty acid receptor 1 (Rattus norvegicus) (Q8K3T4 whole entry, the tested form may be a part): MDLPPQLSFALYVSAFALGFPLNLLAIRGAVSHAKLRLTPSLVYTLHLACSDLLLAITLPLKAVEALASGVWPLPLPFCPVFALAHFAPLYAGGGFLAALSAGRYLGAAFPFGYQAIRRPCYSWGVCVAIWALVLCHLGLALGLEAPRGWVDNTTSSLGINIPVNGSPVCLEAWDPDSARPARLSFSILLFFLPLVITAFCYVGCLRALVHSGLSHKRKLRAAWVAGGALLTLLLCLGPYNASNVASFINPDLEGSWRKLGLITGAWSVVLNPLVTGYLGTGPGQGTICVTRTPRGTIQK

[12] = target: T1, Free fatty acid receptor 1; experiment: Agonist activity at human recombinant full-length Prolink-tagged GPR40 fused with EA-tagged beta-arrestin expressed in human HEK293 cells assessed as induction of beta-arrestin recruitment measured after 90 mins by beta-galactosidase based PathHunter assay relative to control; type: cell-based; conditions: filed as agonist; outline: as §1
[13] = target: T1, Free fatty acid receptor 1; experiment: Agonist activity at human recombinant full-length Prolink-tagged GPR40 fused with EA-tagged beta-arrestin expressed in human HEK293 cells assessed as induction of beta-arrestin recruitment measured after 90 mins by beta-galactosidase based PathHunter assay; type: cell-based; outline: as §1
[14] = target: T1, Free fatty acid receptor 1; experiment: Agonist activity at human recombinant full length GPR40 overexpressed in human HEK293 cells assessed as increase in inositol phosphate accumulation in presence of terbium cryptate-labeled anti IP1/d2-labelled IP1 measured after 120 mins by HTRF assay; type: functional, cell-based; outline: as §4
[15] = target: T4, Peroxisome proliferator-activated receptor gamma (Homo sapiens) (UniProt P37231); experiment: Displacement of [3H]-[…] from PPARgamma (unknown origin) expressed in baculovirus infected Sf9 insect cells upto 30 uM measured after 10 hrs by microbeta scintillation counting analysis; conditions: dose microM <=30, time 10.0 hrs; outline: as §3
T4 sequence (whole entry): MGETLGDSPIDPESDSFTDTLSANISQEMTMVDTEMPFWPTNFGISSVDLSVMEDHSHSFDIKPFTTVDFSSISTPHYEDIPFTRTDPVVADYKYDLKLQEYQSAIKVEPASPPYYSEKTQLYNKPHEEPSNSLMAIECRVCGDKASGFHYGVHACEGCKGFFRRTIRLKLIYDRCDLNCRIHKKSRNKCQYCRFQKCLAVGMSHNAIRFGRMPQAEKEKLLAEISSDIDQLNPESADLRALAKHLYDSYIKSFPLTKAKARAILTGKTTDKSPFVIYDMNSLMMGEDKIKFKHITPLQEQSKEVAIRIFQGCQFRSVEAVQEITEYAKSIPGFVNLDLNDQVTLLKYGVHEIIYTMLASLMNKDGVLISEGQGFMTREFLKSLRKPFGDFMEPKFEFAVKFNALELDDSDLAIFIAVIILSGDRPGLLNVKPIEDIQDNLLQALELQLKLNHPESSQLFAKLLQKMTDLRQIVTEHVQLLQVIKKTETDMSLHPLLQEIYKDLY

[16] = target: Free fatty acid receptor 1 (Rattus norvegicus, UniProt Q8K3T4); experiment: Agonist activity at Prolink-tagged rat GPR40 fused with EA-tagged beta-arrestin expressed in human U2OS cells assessed as induction of beta-arrestin recruitment measured after 90 mins by beta-galactosidase based PathHunter assay; type: cell-based; outline: as §1
Sequence of Free fatty acid receptor 1 (Rattus norvegicus, UniProt Q8K3T4) (Q8K3T4 whole entry, the tested form may be a part): as the sequence (Q8K3T4 whole entry, the tested form may be a part) above

Rattus norvegicus [17] = experiment: Hypoglycemic activity in Zucker fatty diabetes mellitus rat model assessed as reduction in blood glucose level at 3 mg/kg, po administered for 21 days and measured at 10 to 60 mins post glucose challenge on day 1 by OGTT; type: functional, organism-based; conditions: time 21.0 day
Rattus norvegicus [18] = experiment: Hypoglycemic activity in Zucker fatty diabetes mellitus rat model assessed as increase in insulin levels in plasma at 3 mg/kg, po administered for 21 days and measured at 10 to 60 mins post glucose challenge on day 1 by OGTT; type: functional, organism-based; conditions: time 21.0 day
Mus musculus = experiment: Hypoglycemic activity in Balb/c mouse assessed as effective dose causing reduction in blood glucose level administered orally 60 mins prior to glucose challenge measured for 60 mins by IPGTT; type: functional; conditions: po, 1 h
[19] = AUC in hyperglycemic Balb/c mouse plasma at 29.4 mg/kg measured upto 60 mins; type: ADME, organism-based; parameters: dose 29.4 mg/kg, time <=60
[20] = Drug distribution in C57BL/6 mouse colon at 3 microg/kg, iv administered as single dose observed at 20 to 40 mins by LC-MS/MS analysis; type: ADME, organism-based; conditions: in vivo, 0.003 mg/kg, time 20-40 min, dose 3 µg/kg
Outline: (§5)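 Tracer microdose study in fed male C57BL/6 mice: single 3 μg/kg IV dose in 25% HP-BCD. Mice were killed by cervical dislocation, and spleen, ascending colon, skeletal muscle and plasma were sampled at 20 and 40 min.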

[21] = Protein binding in C57BL/6 mouse plasma at 3 microg/kg, iv by LC-MS/MS analysis; type: ADME, organism-based; conditions: in vivo, 0.003 mg/kg, dose 3 µg/kg
[22] = target: Free fatty acid receptor 1 (Rattus norvegicus) (UniProt Q8K3T4); experiment: Agonist activity at GPR40 in Sprague-Dawley rat pancreatic islets assessed as induction of glucose-mediated insulin secretion measured after 90 mins in EBSS buffer by ELISA; type: tissue-based; conditions: Pancreatic islet, filed as agonist
Outline: (§6)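 Glucose-dependent insulin secretion in mouse MIN6 cells or rat islet cells, scored as secretion above the glucose-alone level.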

[23] = Drug distribution in C57BL/6 mouse spleen at 3 microg/kg, iv administered as single dose observed at 20 to 40 mins by LC-MS/MS analysis; type: ADME, organism-based; conditions: in vivo, 0.003 mg/kg, time 20-40 min, dose 3 µg/kg; outline: as §5
[24] = target: Free fatty acid receptor 1 (Mus musculus) (UniProt Q76JU9); experiment: Agonist activity at GPR40 in mouse MIN6 cells assessed as induction of glucose-mediated insulin secretion incubated for 2 hrs by ELISA; type: cell-based; conditions: filed as agonist; outline: as §6
[25] = AUC in hyperglycemic Balb/c mouse plasma at 1 mg/kg measured upto 60 mins; type: ADME, organism-based; parameters: dose 1 mg/kg, time <=60

Compound | Emax [1] [%] | EC50 [3] [nM] | Activity [4] | Activity [6] | fraction unbound [10] | Emax [11] [%] | Activity [15] | EC50 [16] [nM] | ED90 (Mus musculus) [mg/kg] | further results
CC#C[C@@H](CC(=O)O)c1ccc(OCc2ccc(CN3CCC4(C=Cc5ccccc54)CC3)c(OC)c2)cc1 | 128 | 1.4 | inactive | inactive | < 0.01 | 119 | inactive | 3 | – | Emax [2]: 61%; Emax [5]: 345%; EC50 [7]: 17 nM; Ki [8]: 2.5 nM; Ki [9]: 6.3 µM; Emax [12]: 140%; EC50 [13]: 10 nM; EC50 [14]: 7.4 nM
CN(CCOc1ccc(CC2SC(=O)NC2=O)cc1)c1ccccn1 (centres undefined) | – | – | – | – | – | – | – | – | – | Activity (Rattus norvegicus [17]): inactive; Activity (Rattus norvegicus [18]): inactive
Cc1cc(OCCCS(C)(=O)=O)cc(C)c1-c1cccc(COc2ccc3c(c2)OC[C@H]3CC(=O)O)c1 | – | – | inactive | inactive | < 0.01 | – | inactive | – | 29.4 | AUC at 1 h [19]: 7370 ng·h/mL
CC#C[C@@H](CC(=O)O)c1ccc(OCc2cccc(-c3ccc(C(F)(F)F)cc3)c2)cc1 | 137 | 1.5 | inactive | inactive | < 0.01 | 148 | inactive | 3.2 | 1 | Drug uptake [20]: Not Active; PPB [21]: Active; Activity [22]: Active; Drug uptake [23]: Not Active; Activity [24]: Active; AUC at 1 h [25]: 33900 ng·h/mL
